PMI act: activators of human phosphomannose isomerase | AID 1214 | purified human PMI, coupled resazurin fluorescence, 20 min; hits give high values; 1 = vehicle control, 0 substrate-free wells | activation factor at 20 µM | P34949 | 190,000 tested, 0.005% active;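 active means activation factor of 2 or more at 20 µM, relative to plate controls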
Target sequence (P34949 whole entry, looked up): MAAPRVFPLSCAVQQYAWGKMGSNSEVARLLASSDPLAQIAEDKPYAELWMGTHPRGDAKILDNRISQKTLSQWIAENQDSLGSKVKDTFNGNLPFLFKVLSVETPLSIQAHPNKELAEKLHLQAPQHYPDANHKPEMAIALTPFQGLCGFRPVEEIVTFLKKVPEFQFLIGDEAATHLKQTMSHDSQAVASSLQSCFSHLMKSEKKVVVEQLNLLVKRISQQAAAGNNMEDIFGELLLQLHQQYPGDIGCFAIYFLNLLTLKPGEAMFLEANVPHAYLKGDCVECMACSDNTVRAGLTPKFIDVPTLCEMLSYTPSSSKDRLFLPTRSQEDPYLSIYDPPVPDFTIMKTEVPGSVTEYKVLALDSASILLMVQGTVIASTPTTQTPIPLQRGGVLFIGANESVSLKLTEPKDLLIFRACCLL
PTEN del growth: growth suppressors of cells with PTEN tumor suppressor deletion; 140,000 tested, 1.2% active; viability, % at 10 µM; HCT116 PTEN-null viability, CellTiter-Glo, 60 h; hits give low values; AID 827;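 active means viability at or below a set limit, 4 SD under the median of all tested compounds, cut at about 3.7% in these data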;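 further: PTEN knockout HCT116 line with beta catenin targeted HCT116 as companion control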
bCat KO growth: beta-catenin-lacking colon tumor cell growth suppression | HCT116 beta-catenin knockout viability, CellTiter-Glo, 60 h; hits give low values | viability, % at 10 µM | 140,000 tested, 1.5% active | AID 818;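 active means viability at or under a set limit, the compound median less 4 SD, cut at about 6% in these data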;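 further: 0% = Hyamine 1622 control at 20 µM and 100% = untreated cell control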
Lmaj promast: reduces viability of Leishmania major promastigotes; resazurin fluorescence viability; inhibition, % at 10 µM; 200,000 tested, 9% active; in the data active means inhibition above about 50%;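 further: promastigotes grown with compound for 44 hours at 28 °C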
PMI act satM6P: activators of human phosphomannose isomerase at near-saturating mannose 6-phosphate; 190,000 tested, 0.34% active; activation factor at 20 µM; P34949; AID 1216; coupled PMI enzyme assay, resazurin fluorescence, 20 min; hits give high values; 1 = untreated enzyme, 0 = substrate-free blank;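 active means activation factor of 2 or more at 20 µM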
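Test system: Human PMI in coupled enzyme assay | Input: 15 ng/mL PMI | Medium: HEPES-buffered pH 7.4 with magnesium and detergent | Compound: One concentration, 20 µM, in 1% DMSO | Incubation: Enzyme reaction with compound 20 min at room temperature | Detection: Diaphorase-driven resazurin-to-resorufin fluorescence, excitation 544, emission 590 nm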
* = called active by the depositor; x = no result given. Hits are enriched below; roughly 9.6% of the tested compounds scored in any of these assays.

SMILES	PMI act	PTEN del growth	bCat KO growth	Lmaj promast	PMI act satM6P
COc1ccc(C(=S)N2CCN(C)CC2)cc1	1	88	89	85*	1.1
O=c1cc(CN2CCN(C/C=C/c3ccccc3)CC2)c2cc(O)ccc2o1	1	31	14	51*	1
COc1ccc(N=c2oc3cc(O)ccc3cc2C(=O)NCC2CCCO2)c(OC)c1 (stereo unspecified)	0.8	103	90	11	0.7
COc1cc(-c2nc(-c3ccccc3)c(-c3cccs3)[nH]2)cc(OC)c1O	0.7	82	82	47	0.8
Cc1nc2ccccc2n1/N=C/c1ccc([N+](=O)[O-])s1	1.1	1.7*	1.5*	100*	1
CCO[C@@H]1OC(C(=O)N2CCN(C)CC2)=C[C@H](c2ccc(C(F)(F)F)cc2)[C@H]1CCCO	1	x	x	-3	1
Cc1sc2nc(CN3CCCC3)nc(Cl)c2c1C	1.3	53	16	86*	1.3
COc1ccc(CN2C3CCCC2CC(NC(=O)Nc2cccc(C)c2)C3)cc1 (stereo unspecified)	1	80	67	90*	0.9
Clc1ccc(/C=C/c2nc3ccccc3[nH]2)c(Cl)c1	0.9	10	14	37	0.9
Cc1cc2ncn(/N=C/c3ccc([N+](=O)[O-])s3)c2cc1C	0.9	1.2*	1.5*	100*	0.9
Cc1nc2ccccc2n1/N=C/c1ccc([N+](=O)[O-])o1	x	x	x	101*	x
O=C(Nc1ccc(Cl)cc1)N1CCCC1	1	114	100	96*	1
OCC1(Cc2cccc(Cl)c2)CCCN(Cc2ccc3cc(F)ccc3n2)C1 (stereo unspecified)	0.8	x	x	55*	0.8
CCCOc1ccc(C(=O)NCC2OCCc3ccccc32)cc1OC (stereo unspecified)	1.2	x	x	0	1.1
COC(CN(C)C(C(=O)NC1CCCCC1)c1ccccc1)OC (stereo unspecified)	1	x	x	-6	1
CCOc1ccc(C(=O)NCCc2ccc3c(c2)OCCO3)cc1	0.9	x	x	-5	0.9
Cc1ccc(S(=O)(=O)N2CCCOC2CNC(=O)C(=O)NCc2ccncc2)cc1 (stereo unspecified)	1.1	89	90	1	1.1
CN(C)CCNC(=O)C12CC3(C)CC(C)(CC(C)(C3)C1)C2	1	84	82	8	1
O=C(NCC(c1cccs1)N1CCOCC1)c1ccccc1NS(=O)(=O)c1cc([N+](=O)[O-])ccc1Cl (stereo unspecified)	1	62	63	-2	1.2
CC1CCCC(NC(=O)COC(=O)c2cccc(NS(=O)(=O)/C=C/c3ccccc3)c2)C1C (stereo unspecified)	1	97	95	53*	1.1
CN1CCCCCC1=NC1=C(C#N)CCCC1	1	98	96	-2	1
CCCCCCn1c2c(c(=N)c3c1CCC3)CCC2	0.8	6	5.2*	100*	0.9
O=C(Nc1ccc(Cl)c([N+](=O)[O-])c1)c1cnccn1	0.9	103	92	83*	0.8
CCN1CC(CN(C)Cc2cn(-c3cccc(C)c3)nc2-c2cccc(F)c2)CC1=O (stereo unspecified)	0.8	x	x	35	0.9
COCCNc1oc(-c2ccc(Cl)cc2)nc1C#N	1	82	76	-15	1.1
SMILES	PMI act	PTEN del growth	bCat KO growth	Lmaj promast	PMI act satM6P
Cc1cc(C(=O)CN2C(=O)C(=O)N(CC(C)C)C2=O)c(C)n1-c1ccccc1F	1	x	x	-10	0.9
CCN(CC)c1ccc(/C=C/C(=O)c2cccnc2)cc1	0.9	x	x	49	0.8
CC(C)CN(CC(C)C)C(=S)Nc1ccc(Cl)cc1	0.9	x	x	24	0.8
CCCn1c(N)c(C(=O)COc2ccc(Br)cc2F)c(=O)n(C)c1=O	1.2	x	x	1	1.1
CC(=O)c1cc(N2CCC(C(=O)O)CC2)ccc1[N+](=O)[O-]	1	x	x	-3	0.9
O=S(=O)(/N=C(/Nc1ccc(F)cc1F)c1ccc(Cl)cc1)c1ccccc1	1	91	81	-4	1.1
COc1ccc(C(=O)CCN2CCCCCC2)cc1	0.7	1.3*	1.2*	85*	0.7
Cc1nc(NC(=O)c2ccccc2)sc1-c1csc(N)n1	0.9	44	34	15	0.8
COc1cccc(/C=C(/C(=O)OCC(=O)NC2CCCC(C)C2C)c2ccccc2)c1 (stereo unspecified)	0.9	58	64	96*	0.9
CCNC(=O)/C(=C\c1ccccc1)NC(=O)/C=C/c1ccccc1	1	93	96	85*	1
O=C/C(=C\Nc1ccccn1)c1nc2ccccc2o1	0.9	83	80	73*	0.8
